Reference: ChEMBL document CHEMBL4715695, “Adamantyl-tethered-biphenylic compounds induce apoptosis in cancer cells by targeting Bcl homologs” (Bioorg Med Chem Lett, 2016)
Activity calls are given as the source filed them. The rule behind the calls is not given here.

What was measured:
[1] = tested on: HepG2; test: Cytotoxicity against human HepG2 cells assessed as reduction in cell viability measured upto 72 hrs by MTT assay; format: functional, cell-based; settings: for IC50: HepG2, 72 h
Method in brief: (§1)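 HCC cells plated at 2.5 × 10^4/mL in triplicate and exposed to a range of compound concentrations. Proliferation was read by MTT at 24, 48 and 72 h.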

[2] = tested on: L02; test: Cytotoxicity against human L02 cells assessed as reduction in cell viability measured upto 72 hrs by MTT assay; format: cell-based; settings: l02, 72 h
[3] = tested on: Hep 3B2; test: Cytotoxicity against human Hep3B cells assessed as reduction in cell viability measured upto 72 hrs by MTT assay; format: functional, cell-based; settings: dose 10-50 µM, time hrs <=72; method in brief: as §1
[4] = tested on: Huh-7; test: Cytotoxicity against human HuH-7 cells assessed as reduction in cell viability measured upto 72 hrs by MTT assay; format: functional, cell-based; settings: dose 10-50 µM, time hrs <=72; method in brief: as §1
[5] = tested on: HepG2; test: Induction of apoptosis in human HepG2 cells assessed as decrease in cyclin-D1 measured upto 48 hrs by Western blot analysis; format: functional, cell-based; settings: time hrs <=48
Method in brief: (§2)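 Lysates of compound-treated HepG2 cells were immunoblotted for procaspase-3, PARP, survivin and cyclin D1. Full-length PARP is 116 kDa; cleavage yields 85 and 24 kDa fragments.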

[6] = tested on: MDA-MB-231; test: Induction of apoptosis in human MBA-MB-231 cells assessed as upregulation of Bcl-2 expression measured upto 48 hrs by Western blot analysis; format: functional, cell-based; settings: time hrs <=48, TDE = time-dependent effect, in the assay text read “downregulation” for “upregulation”
Method in brief: (§3)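 Bcl-2 and Bcl-xL levels in MDA-MB-231 cells after compound treatment were assessed by western blot, with β-actin as loading control.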

[7] = tested on: HepG2; test: Induction of cell cycle arrest in human HepG2 cells assessed as increase in accumulation of SubG1 phase incubated for 48 hrs by propidium iodide staining based flow cytometry analysis; format: functional; settings: dose 10-40 µM
Method in brief: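 HepG2 cells were treated at 0, 10, 20 and 40 µM for 48 h, then ethanol-fixed and stained with propidium iodide. Cell cycle distribution, including the subG1 fraction, was analysed by flow cytometry.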

[8] = tested on: HepG2; test: Induction of apoptosis in human HepG2 cells assessed as decrease in full length PARP measured upto 48 hrs by Western blot analysis; format: functional, cell-based; settings: time hrs <=48, TDE = time-dependent effect; method in brief: as §2
[9] = tested on: HepG2; test: Induction of apoptosis in human HepG2 cells assessed as increase in PARP cleavage measured upto 48 hrs by Western blot analysis; format: functional, cell-based; settings: time hrs <=48, TDE = time-dependent effect; method in brief: as §2
[10] = tested on: HepG2; test: Induction of apoptosis in human HepG2 cells assessed as decrease in survivin measured upto 48 hrs by Western blot analysis; format: functional, cell-based; settings: time hrs <=48; method in brief: as §2
[11] = tested on: HepG2; test: Induction of apoptosis in human HepG2 cells assessed as increase in pro-caspase 3 activation measured upto 48 hrs by Western blot analysis; format: functional, cell-based; settings: time hrs <=48, TDE = time-dependent effect; method in brief: as §2
[12] = tested on: HepG2; test: Induction of apoptosis in human HepG2 cells assessed as upregulation of Bcl-xl expression measured upto 48 hrs by Western blot analysis; format: functional, cell-based; settings: time hrs <=48, in the assay text read “downregulation” for “upregulation”, TDE = time-dependent effect
Method in brief: (§4)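 HepG2 cells were exposed to compound and harvested at 0, 12, 18, 24 and 48 h. Bcl-2 and Bcl-xL levels were detected by western blot, with β-actin as loading control.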

[13] = tested on: HepG2; test: Antiproliferative activity in human HepG2 cells transfected with Bcl2 siRNA assessed as reduction in cell growth at 10 to 50 uM incubated for 24 hrs by MTT assay; format: functional, cell-based; settings: dose 10-50 µM
Method in brief: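 HepG2 cells were transfected with Bcl-2 siRNA, with control siRNA-transfected cells as the comparator. Cells were then exposed to graded compound doses, and proliferation was measured by MTT.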

[14] = tested on: HepG2; test: Induction of apoptosis in human HepG2 cells assessed as upregulation of Bcl-2 expression measured upto 48 hrs by Western blot analysis; format: functional, cell-based; settings: time hrs <=48, in the assay text read “downregulation” for “upregulation”, TDE = time-dependent effect; method in brief: as §4
[15] = tested on: MDA-MB-231; test: Induction of apoptosis in human MBA-MB-231 cells assessed as upregulation of Bcl-xl expression measured upto 48 hrs by Western blot analysis; format: functional, cell-based; settings: time hrs <=48, in the assay text read “downregulation” for “upregulation”; method in brief: as §3

Structure (SMILES)	IC50 [1] [µM]	Activity [2]	other results
COc1ccc(C2=Cc3ccccc3C2)cc1C12CC3CC(CC(C3)C1)C2	6.9	Toxic	
COc1ccc(-c2ccc(C(F)(F)F)cc2)cc1C12CC3CC(CC(C3)C1)C2	> 50	Non-Toxic	
COc1cccc(-c2ccc(OC)c(C34CC5CC(CC(C5)C3)C4)c2)c1	> 50	Non-Toxic	
COc1ccc(-c2ccccc2F)cc1C12CC3CC(CC(C3)C1)C2	> 50	Non-Toxic	
COc1ccc(-c2ccccc2Cl)cc1C12CC3CC(CC(C3)C1)C2	21.9	Toxic	
COc1ccc(-c2ccccc2C)cc1C12CC3CC(CC(C3)C1)C2	49.1	Non-Toxic	
COc1ccc(-c2cccc(Cl)c2)cc1C12CC3CC(CC(C3)C1)C2		Non-Toxic	
COc1ccc(-c2ccccc2)cc1C12CC3CC(CC(C3)C1)C2	> 50	Non-Toxic	
COc1ccc(-c2ccc(C(=O)N3CCCCC3)cc2)cc1C12CC3CC(CC(C3)C1)C2	> 50	Non-Toxic	
CC1(C)CCC(c2ccc(Cl)cc2)=C(CN2CCN(c3ccc(C(=O)NS(=O)(=O)c4ccc(N[C@H](CCN5CCOCC5)CSc5ccccc5)c(S(=O)(=O)C(F)(F)F)c4)cc3)CC2)C1			Activity ([1]; time hrs <=72): Dose-dependent effect; Activity [3]: Dose-dependent effect; Activity [4]: Dose-dependent effect
COc1ccc(-c2cccc3ccccc23)cc1C12CC3CC(CC(C3)C1)C2	46.2	Non-Toxic	
COc1ccc(-c2ccccc2C#N)cc1C12CC3CC(CC(C3)C1)C2	> 50	Non-Toxic	
COc1ccc(-c2ccc(Cl)c(C(F)(F)F)c2)cc1C12CC3CC(CC(C3)C1)C2	> 50	Non-Toxic	
COc1ccc(-c2cccc(O)c2)cc1C12CC3CC(CC(C3)C1)C2	26.1	Non-Toxic	Activity [5]: Active; Activity [6]: Tde; Activity [7]: Dose-dependent effect; Activity [8]: Tde; Activity [9]: Tde; Activity [10]: Active; Activity [11]: Tde; Activity [12]: Tde; inhibition [13]: inactive; Activity [14]: Tde; Activity [15]: Active
COc1ccc(-c2c(F)cc(F)c(OC)c2F)cc1C12CC3CC(CC(C3)C1)C2	> 50	Non-Toxic	
